The target of this test is T1, OR2T4 (Homo sapiens) (UniProt Q8NH00).
T1 sequence (whole entry): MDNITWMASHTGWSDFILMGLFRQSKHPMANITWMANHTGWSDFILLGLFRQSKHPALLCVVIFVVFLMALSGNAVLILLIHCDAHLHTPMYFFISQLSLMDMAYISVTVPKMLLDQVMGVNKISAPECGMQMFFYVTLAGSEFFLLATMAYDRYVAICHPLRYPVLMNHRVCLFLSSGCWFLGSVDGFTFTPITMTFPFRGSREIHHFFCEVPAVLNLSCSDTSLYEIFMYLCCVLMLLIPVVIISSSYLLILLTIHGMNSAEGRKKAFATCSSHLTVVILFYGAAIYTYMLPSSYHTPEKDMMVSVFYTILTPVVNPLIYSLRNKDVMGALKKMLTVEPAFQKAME
The conditions noted are these: stereoisomer not certain. The essentials:
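Transient luciferase assays in mammalian cell lines were common, though methods varied by source. The values come from published papers and their supplementary material, with extra details from the original authors when needed. Responsive refers to a measured signal the original authors judged statistically different from baseline, and non-responsive (inactive) to the remainder.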
On to `CCCCCCCCCCCCCC(=O)OCC`, for which the “odorant receptor agonist call” value is “inactive”.
With `CCCCCCC(=O)[O-].[H+]` the entry was “inactive”; with `CC(O)C(=O)[O-].[H+]` (stereo not given), “inactive”.
Then `CCCCCCCC(=O)OCC`, with “inactive”; and `CCCCCCCCCCCCCCCC(=O)OC`, with “inactive”; and `CCCCCCCCCCCCCCCCCC(=O)[O-].[H+]`, with “inactive”.
With `CC(C)(C)c1ccccc1` the entry was “inactive”; with `COc1ccc2[nH]cc(CCNC(C)=O)c2c1`, “inactive”; with `CCCC(=O)CC`, “inactive”.
For `CC(C=O)Cc1ccc(C(C)(C)C)cc1` (stereo not given), the “odorant receptor agonist call” value was “active”.
Consider `CCC(=O)O`, for which the “odorant receptor agonist call” value is “inactive”.
For `CC(CC=O)c1ccccc1` (stereo not given), the “odorant receptor agonist call” value was “inactive”.
Then `O=c1ccc2ccccc2o1`, with “inactive”; and `CCCCCCCCCCCCCC(=O)O`, with “inactive”.
With `CCCCCCCCCC(=O)OC` the entry was “inactive”; with `C=C(C)C1CC=C(C)CC1` (stereo not given), “inactive”.
With `CCCCC(=O)C(C)=O`, the “odorant receptor agonist call” value is “inactive”.
Then `CCCCCCCCCC(=O)OCC`, with “inactive”; and `C=C1CCC2CC1C2(C)C` (stereo not given), with “inactive”; and `CCCCCCCCCCCCCCCC(=O)OCC`, with “inactive”.
Take `CCCCCCCCCCCC(=O)O`: the “odorant receptor agonist call” value was “inactive”.
Take `CCCCCCCCCCCCO`: the “odorant receptor agonist call” value is “inactive”.
Then `CCCCCCCCCCCC(=O)OC`, with “inactive”; and `CCCCCCCCCCCCCCCC(=O)[O-].[H+]`, with “inactive”; and `CCCCCCCC(=O)[O-].[H+]`, with “inactive”.
With `CCCCCCCCCCCCCCC(=O)O` the entry was “inactive”; with `CCC(O)CC`, “inactive”.
With `Cc1cccc(C)c1C` the entry was “inactive”; with `CCCCCCCCCCCCCCCCCC(=O)OCC`, “inactive”; with `CCCCCCCCCCCCCCCCCC(=O)OC`, “inactive”.
In the case of `CC(C)=CCCC(C)=CCCC(C)=CCO`, the “odorant receptor agonist call” value is “inactive”.
Then `CC(=O)O`, with “inactive”; and `CCCCCCCCCCCCCC(=O)OC`, with “inactive”.
Then `CCCO`, with “inactive”; and `CCC(C)CO` (stereo not given), with “inactive”; and `CCCCCCCCCCCC(=O)OCC`, with “inactive”.
Then `CCCCCCCC(=O)OC`, with “inactive”; and `Cc1cnc(C)cn1`, with “inactive”.
On to `CCCCCCCCO`, for which the “odorant receptor agonist call” value was “inactive”.
Then `CCCCOCC(C)O` (stereo not given), with “inactive”.

The values above are taken from the M2OR odorant receptor database.
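Note: active if original authors judged signal statistically different from baseline.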
